Legend:
[1] = Cytotoxicity against mouse RAW264.7 cells assessed as cell survival at 100 uM after 24 hrs by MTT assay relative to control; assay type: cell-based; conditions: read-out: Activity
Procedure, shortened: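 RAW264.7 seeded 5 × 10^3/well for 24 h at 37 °C, 5% CO2. Samples dissolved in DMSO and diluted in DMEM to final 100 μM with 1% DMSO; 1% DMSO as solvent control, cell-free medium as blank. After 24 h, MTT added for 4 h; medium removed, formazan dissolved in DMSO, absorbance read at 490 nm. % inhibition computed relative to solvent control after blank subtraction.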

[2] = test system: RAW264.7; assay: Antiinflammatory activity in mouse RAW264.7 cells assessed as inhibition of LPS-induced nitric oxide production preincubated for 1 hr followed by LPS stimulation and measured after 24 hrs by Griess reagent based assay; assay type: functional, cell-based

COc1cc(C[C@@H](O)[C@@H]2C[C@@H](O)[C@@H](c3cc(OC)c(O)c(OC)c3)[C@H](c3ccc(O)c(OC)c3)O2)ccc1O
viability at 24 h, 100 µM [1]: > 90% | IC50 [2]: 23.6 µM

C[C@@H]1C[C@H]2[C@@H]3CCC4=CC(=O)C=C[C@]4(C)[C@@]3(F)[C@@H](O)C[C@]2(C)[C@@]1(O)C(=O)CO [DEXAMETHASONE]
IC50 [2]: 32.5 µM

COc1cc(CC[C@H]2C[C@H](O)[C@H](O)[C@@H](c3ccc(O)c(OC)c3)O2)ccc1O
viability at 24 h, 100 µM [1]: > 90% | IC50 [2]: > 50 µM

COc1cc(C(=O)C[C@H]2C[C@@H](O)C[C@@H](c3ccc(O)c(OC)c3)O2)ccc1O
viability at 24 h, 100 µM [1]: > 90% | IC50 [2]: 17.4 µM

COc1cc(C[C@@H](O)[C@H]2C[C@H](O)[C@@H](c3ccc(O)c(OC)c3)[C@H](c3ccc(O)c(OC)c3)O2)ccc1O
viability at 24 h, 100 µM [1]: > 90% | IC50 [2]: > 50 µM

COc1cc(C[C@H](O)[C@@H]2C[C@@H](O)C[C@H](c3ccc(O)c(OC)c3)O2)ccc1O
viability at 24 h, 100 µM [1]: > 90% | IC50 [2]: > 50 µM

COc1cc(C[C@H]2O[C@@H](CC(=O)c3ccc(O)c(OC)c3)C[C@H]2O)ccc1O
viability at 24 h, 100 µM [1]: > 90% | IC50 [2]: 26.5 µM

COc1cc(C(=O)C[C@H]2C[C@H](O)C[C@@H](c3ccc(O)c(OC)c3)O2)ccc1O
viability at 24 h, 100 µM [1]: > 90% | IC50 [2]: > 50 µM

COc1cc(C[C@@H](O)[C@@H]2C[C@@H](O)[C@@H](c3ccc(O)c(OC)c3)[C@H](c3ccc(O)c(OC)c3)O2)ccc1O
viability at 24 h, 100 µM [1]: > 90% | IC50 [2]: > 50 µM

COc1cc(CC[C@H]2C[C@H](O)[C@@H](O)[C@@H](c3ccc(O)c(OC)c3)O2)ccc1O
viability at 24 h, 100 µM [1]: > 90% | IC50 [2]: 21.8 µM

— ChEMBL document CHEMBL4627292, “Diarylheptanoids with NO production inhibitory activity from Amomum kravanh” (Bioorg Med Chem Lett, 2020)
